Key:
[1] = folding enthalpy; higher = less favourable; fluorescence melt of hairpins on a sequencing array, two-state fit; details: sodium 0.088 M
Method in brief: (§1)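 Cy3 fluorescence of library hairpins on a sequenced MiSeq flow cell, with annealed Cy3 and quencher oligos, was imaged in 50 mM Na-HEPES pH 8.0, 25 mM NaCl in 2.5 °C steps up to 60 °C. Signals were normalised to pre-quench Cy3 and to control variants. Melting temperature and folding enthalpy came from bootstrapped two-state fits, inverse-variance combined over four replicates. Fitted temperatures were raised by 9.35 °C to match UV melts.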

[2] = melting temperature; fluorescence melt of hairpins on a sequencing array, two-state fit, raised by 9.35 °C to match UV melts; details: sodium 0.088 M
Method in brief: as §1

Sequence | folding enthalpy [1] [kJ/mol] | Tm [2] [°C]
GCGAGACGAAAGTCCGC (((.(((....)))))) | -122 | 67.2
GCGAGACTTCGC ((((....)))) | -43.7 | 56.6
GCGAGAGCTCGC ((((....)))) | -53.4 | 52.5
GCGAGAGGAAACTTTCGC ((((.((....)).)))) | -141 | 48.8
GCGAGAGGTCGC ((((....)))) | -35 | 50.9
GCGAGCAGTCGC ((((....)))) | -109 | 52.6
GCGAGCCGAAAGGCCCGC (((.(((....))).))) | -109 | 67.8
GCGAGCGAAAGCTGCCGC ((((((....)))..))) | -54.8 | 53.5
GCGAGCGGTCGC ((((....)))) | -93.9 | 52
GCGAGGACTCGC ((((....)))) | -133 | 56.1
GCGAGGATCGC ((((...)))) | -99.2 | 59.4
GCGAGGCATCGC ((((....)))) | -110 | 57.4
GCGAGGCGAAAGCGGCGC (((..((....))..))) | -159 | 66.8
GCGAGGGATCGC ((((....)))) | -69.5 | 52.1
GCGAGGTCGAAAGACCGC (((..(((....)))))) | -40.1 | 54.3
GCGAGGTTTCGC ((((....)))) | -67 | 49.4
GCGAGTCGAAAGACCCGC (((.(((....))).))) | -202 | 57.3
GCGAGTGCGAAAGCACGC (((..(((....)))))) | -40.5 | 59
GCGAGTGGAAACATTCGC ((((.((....)).)))) | -146 | 53.2
GCGAGTGTCGC ((((...)))) | -58 | 47
GCGATACATCGC ((((....)))) | -115 | 55.7
GCGATACTCGC ((((...)))) | -95.3 | 49.3
GCGATAGTCGC ((((...)))) | -58.5 | 52.5
GCGATATATCGC ((((....)))) | -108 | 55.6

Sequence | folding enthalpy [1] [kJ/mol] | Tm [2] [°C]
GCGATCCGAAAGGACCGC (((.(((....))).))) | -151 | 63.2
GCGATCGAAAGATACGC ((((((....))).))) | -107 | 50.1
GCGATCGAAAGATAGCGC ((((((....)))..))) | -129 | 55.5
GCGATCGAAAGATTACGC ((((((....)))..))) | -127 | 42
GCGATCGAAAGATTCCGC ((((((....)))..))) | -99.7 | 33.7
GCGATCGAAAGATTTCGC ((((((....)))..))) | -111 | 39.8
GCGATCGGAAACGACCGC (((.(((....))).))) | -204 | 55.5
GCGATCGGAAACGATTGC ((.((((....)))).)) | -182 | 56.3
GCGATGAGTCGC ((((....)))) | -128 | 54.8
GCGATGATTCGC ((((....)))) | -97.7 | 50.9
GCGATGCCGAAAGGCCGC (((..(((....)))))) | -75.4 | 59.3
GCGATGCGAAAGCAGTGC ((..(((....)))..)) | -94.9 | 58.3
GCGATGCGAAAGCCGCGC (((..((....))..))) | -116 | 64.7
GCGATGCGAAAGCCTAGC ((.(.((....)).).)) | -91.3 | 45
GCGATGCGAAAGCGACGC (((..((....))..))) | -123 | 65.7
GCGATGCGAAAGCGCCGC (((..((....))..))) | -128 | 62.1
GCGATGCGAAAGCTACGC (((..((....))..))) | -75.9 | 65
GCGATGCGAAAGCTCCGC (((..((....))..))) | -83.2 | 52.5
GCGATGCGAAAGCTTGGC ((.(.((....)).).)) | -63.3 | 43.8
GCGATGGGAAACCATCAC (.(((((....))))).) | -66.7 | 43.1
GCGATGGGAAACCGTCGC ((((.((....)).)))) | -210 | 58.9
GCGATGGGAAACTATCGC (((((.(....).))))) | -176 | 55.9
GCGATGGGTCGC ((((....)))) | -98.1 | 54.4
GCGATGGTTCGC ((((....)))) | -102 | 49.8

Sequence | folding enthalpy [1] [kJ/mol] | Tm [2] [°C]
GCGATGTCGAAAGACCGC (((..(((....)))))) | -123 | 51
GCGATGTCTCGC ((((....)))) | -82.1 | 48.6
GCGATGTTCGC ((((...)))) | -77.6 | 49.9
GCGATTGCGAAAGCACGC (((..(((....)))))) | -84 | 51.4
GCGATTGGAAACAACCGC (((.(((....))).))) | -137 | 48.4
GCGATTGTCGC ((((...)))) | -82 | 48.2
GCGCAAGGAAACCTACGC (((.(.(....).).))) | -68.7 | 34.6
GCGCACGAAAGTGACCGC ((((((....)))..))) | -91.8 | 48.4
GCGCACGAAAGTGCCGC ((((((....))).))) | -73.2 | 62
GCGCACGAAAGTGCTCGC ((((((....)))..))) | -56.6 | 48.4
GCGCACGAAAGTGTCCGC ((((((....)))..))) | -77.7 | 48
GCGCACGGAAACGTACGC (((.(((....))).))) | -185 | 56
GCGCAGCGAAAGCAGGGC ((.(.((....)).).)) | -42.7 | 51.2
GCGCAGCGAAAGCATCGC (((..((....))..))) | -39.5 | 47.4
GCGCAGCGAAAGCCGAGC ((.(.((....)).).)) | -39.2 | 46.7
GCGCAGCGAAAGCTCAGC ((..(((....)))..)) | -31.7 | 41
GCGCAGGGAAACCCACGC (((..((....))..))) | -112 | 43.9
GCGCAGGGAAACTTGCGC (((((.(....).))))) | -181 | 60.2
GCGCATCGAAAGATCCGC (((.(((....))).))) | -119 | 47.8
GCGCATGGAAACACGCAC (.((.((....)).)).) | -57.8 | 29
GCGCCACCGAAAGGTCGC (((..(((....)))))) | -98.4 | 51.4
GCGCCAGGAAACCGGCGC (((((.(....).))))) | -95.4 | 69.1
GCGCCAGGAAACTAGCGC ((((.((....)).)))) | -176 | 52.5
GCGCCAGGAAACTGGTGC ((.((((....)))).)) | -128 | 65

Sequence | folding enthalpy [1] [kJ/mol] | Tm [2] [°C]
GCGCCCGGAAACAGGCGC (((((.(....).))))) | -133 | 66.7
GCGCCGCGAAAGCAGGGC ((.(.((....)).).)) | -54.9 | 57.4
GCGCCGCGAAAGCCGGGC ((.(.((....)).).)) | -66.3 | 55.3
GCGCCGCGAAAGCGCCGC (((.(((....))).))) | -93.6 | 65.2
GCGCCTCGAAAGAGCCGC (((.(((....))).))) | -158 | 52.2
GCGCGACGAAAGTCACGC (((.(((....))).))) | -152 | 68.9
GCGCGAGCGAAAGCTCGC (((..(((....)))))) | -25.8 | 69.1
GCGCGAGGAAACCCGCGC (((((.(....).))))) | -141 | 69.1
GCGCGCCCGAAAGGGCGC (((..(((....)))))) | -19.4 | 68.4
GCGCGCGAAAGCGAACGC ((((((....)))..))) | -95.9 | 60
GCGCGCGAAAGCGCCCGC ((((((....)))..))) | -40.8 | 45.8
GCGCGCGAAAGCGGCCGC ((((((....)))..))) | -64.2 | 59
GCGCGCGAAAGCGTACGC ((((((....)))..))) | -73.3 | 61.5
GCGCGGCGAAAGCCATGC ((..(((....)))..)) | -68.8 | 53.3
GCGCGGCGAAAGCCTTGC ((..(((....)))..)) | -67 | 46.1
GCGCGGGGAAACCCGCAC (.(((((....))))).) | -34.8 | 53.9
GCGCTACCGAAAGGTCGC (((..(((....)))))) | -129 | 51.4
GCGCTACGAAAGTACCGC (((.(((....))).))) | -151 | 48.5
GCGCTCCGAAAGGATCGC (((.(((....))).))) | -172 | 59.2
GCGCTCGAAAGAGCCCGC ((((((....)))..))) | -49.5 | 43.4
GCGCTCGAAAGAGGCCGC ((((((....)))..))) | -69 | 47.5
GCGCTCGAAAGAGTTCGC ((((((....)))..))) | -92.5 | 43.8
